Compound activity (PubChem)
An excerpt weighted towards active compounds, which were near 2.2% of everything screened.
PMI activator: activators of human PMI, primary screen, biochemical, fluorescence intensity, near-Km mannose 6-phosphate. Mannose-6-phosphate isomerase (Homo sapiens), P34949. purified human PMI, coupled resazurin fluorescence, 20 min; active compounds read high; 1 = vehicle control, 0 substrate-free wells. activation factor at 20 µM. 0.005% of 190,000 active;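 active = activation factor of 2 or more at 20 µM, relative to plate controls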
Target sequence (P34949 whole entry, looked up): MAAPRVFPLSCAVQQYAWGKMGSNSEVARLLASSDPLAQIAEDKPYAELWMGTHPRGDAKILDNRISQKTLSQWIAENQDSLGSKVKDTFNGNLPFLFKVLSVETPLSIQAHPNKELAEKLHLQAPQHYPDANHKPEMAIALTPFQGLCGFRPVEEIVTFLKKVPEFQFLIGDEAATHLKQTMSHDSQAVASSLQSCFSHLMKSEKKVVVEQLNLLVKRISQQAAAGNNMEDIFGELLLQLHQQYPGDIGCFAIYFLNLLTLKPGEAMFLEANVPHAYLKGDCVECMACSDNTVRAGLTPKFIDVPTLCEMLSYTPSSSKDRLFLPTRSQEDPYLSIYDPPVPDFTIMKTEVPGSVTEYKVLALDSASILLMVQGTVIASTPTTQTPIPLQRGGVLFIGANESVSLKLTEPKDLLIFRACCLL
Diaphorase act: compounds boosting diaphorase resazurin reduction – biochemical, uHTS, resorufin fluorescence, counter-screen for diaphorase-coupled primary assays, primary screen. Diaphorase/resazurin coupled assay, 16 min; active compounds read high; 1 = vehicle wells, 0 = NADH-free wells. AID 1229, 2008. 0.005% of 190,000 active. activation factor at 20 µM;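 active = diaphorase activity raised at least twofold by the compound at 20 µM; inactive = activation factor below 2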
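test system = bacterial diaphorase enzyme (C. kluyveri) | quantity = enzyme 0.07 U/mL final | reagent = NADH substrate 0.114 mM plus resazurin dye 0.1 mM, final | incubation = 16 min enzyme reaction, ambient temperature | buffer or medium = HEPES pH 7.4 buffer with MgCl2 and Tween 20 | signal = fluorescence of resorufin, 544 nm excitation, 590 nm emission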
ROMK primary: ROMK potassium channel modulators, primary screen, cell-based, thallium flux, MLSMR library. AID 1918, 2009. B-score at 10 µM. Tet-inducible ROMK, thallium flux fluorescence; actives lie on both sides. ATP-sensitive inward rectifier potassium channel 1 (Homo sapiens), P48048. 2% of 130,000 active;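 active = signal ratio slope over the read window, or its plate-corrected B-score, at least 3 SD from the plate mean, either direction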;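 note: B-score of the F/F0 ratio slope over 7 to 12 s after thallium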
PMI act satM6P: human PMI activators, high substrate, primary screen, biochemical, fluorescence intensity, near-saturating mannose 6-phosphate. coupled PMI enzyme assay, resazurin fluorescence, 20 min; active compounds read high; 1 = untreated enzyme, 0 = substrate-free blank. Mannose-6-phosphate isomerase (Homo sapiens), P34949. AID 1216, 2008. 0.34% of 190,000 active. activation factor at 20 µM;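 active = activation factor of 2 or more at 20 µM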
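Test system: human phosphomannose isomerase with PGI, G6PDH, diaphorase coupling enzymes; Amount: PMI at 15 ng/mL final; Reagent: Mannose-6-phosphate 1.0 mM (near-saturating) plus 0.22 mM NADP+; Timing: 20 min, room temperature; Technique: resorufin fluorescence at Ex 544/Em 590 nm; Dosing: 20 µM single dose.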
Diaphorase inh: diaphorase inhibitors and chemical oxidizers, primary screen, counter-screen for diaphorase-coupled primary assays, biochemical, uHTS, resorufin fluorescence | diaphorase resazurin-to-resorufin fluorescence, NADH, 16 min; bacterial (C. kluyveri) enzyme, not human | AID 1217, 2008 | inhibition, % at 20 µM | 0.69% of 190,000 active;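 active = primary screen inhibition at 20 µM above a set limit, cut at about 50% in these data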;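 note: plate controls were DMSO with full reaction for no effect and wells lacking NADH for full effect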
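Benchmarks: positive control wells lacking NADH, neutral wells with DMSO only. System: bacterial diaphorase enzyme (C. kluyveri). Input: 0.14 U/mL diaphorase, enzyme working solution. Detection: resorufin fluorescence, excitation 544 nm, emission 590 nm. Times: 16-min room-temperature incubation before reading.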
G6PDH CS: L. mesenteroides G6PDH inhibitors, counter-screen for G6PDH-coupled screening assays, biochemical, Leuconostoc mesenteroides enzyme. Purified L. mesenteroides G6PDH, diaphorase/resazurin coupled fluorescence, 45 min. inhibition, % at 5 µM. 0.12% of 200,000 active. AID 1020, 2008; in the data active = inhibition above about 50%
ROMK hit retest: ROMK channel modulator hit retest, confirmation, cell-based, thallium flux, duplicate, resupplied hits; shares compounds with ROMK primary; fluorescence ratio; active compounds read low; normalized thallium flux (F/F0 slope) at 10 µM; 54% of 3,000 active; AID 1917, 2009;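 active = Flux at 10 µM at least 3 SD below or above vehicle control mean in one or both replicates; inconclusive = no clear call, values can overlap the other calls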
Numbers without * were called inactive; u = inconclusive; x = not tested or not shown.

SMILES	PMI activator	Diaphorase act	ROMK primary	PMI act satM6P	Diaphorase inh	G6PDH CS	ROMK hit retest
CCN(CC)S(=O)(=O)c1ccc(OC(C)C)c(NC(=O)c2c3c(nc4ccccc24)CCN(Cc2ccccc2)C3)c1	1	0.9	-3*	0.9	15	-3	0.059*
Cc1nc2c(C(=O)NCc3ccccc3Cl)c[nH]n2c(=O)c1Cl	1	0.8	x	1	15	-11	x
COc1ccccc1OCC(O)Cn1c(=N)n(Cc2ccccc2)c2ccccc21 (centres undefined)	1	1	-7.8*	1	1	14	0.048*
COc1ccc(NCC(=O)N/N=C2\CCCC(C)C2)cc1 (centres undefined)	1	0.9	2.1*	0.8	6	-5	0.077
O=C(O)Cc1cc(I)c(Oc2ccc(O)c(I)c2)c(I)c1	1	0.8	x	1	15	0	0.12*
CCCCCOC(=O)c1[nH]c2c(c1C)C(=O)CC(c1ccco1)C2 (centres undefined)	1.1	1	2.1	1	2	10	0.085
COc1ccc(CNC(=O)C2CCN(S(C)(=O)=O)CC2)c(OC)c1	0.9	1	-0.39	1.1	-2	-2	x
O=C(CCCc1ccccc1)N1CCN(c2ccc([N+](=O)[O-])cc2)CC1	0.9	0.8	x	0.8	16	8	x
CN(/C=C/C(=C\C=[N+](C)c1ccccc1)OCCCS(=O)(=O)[O-])c1ccccc1	1.2	0.4	-3.1*	1.3	59*	17	0.061*
c1ccc(OCCn2cnc3ccccc32)cc1	0.9	0.9	-2.2*	0.9	12	-8	0.067*
CC(C)CNC(=O)CC(=O)N/N=C/c1ccc(F)cc1	0.9	0.9	0.46	0.9	9	6	x
CCCC(c1nnnn1Cc1ccc(F)cc1)N1CCN(C2CCCCC2)CC1 (centres undefined)	1	0.9	x	0.9	8	-1	0.052*
O=C1Nc2ccccc2/C1=C/C(=O)c1cccs1	0.9	1	-5.6*	1	4	8	0.039*
Cc1cccc(N2CC(c3nc4ccccc4[nH]3)CC2=O)c1 (centres undefined)	1	1	x	1	-1	-5	x
CCCS(=O)(=O)N1CCC(C(=O)NCCCN2CCC(Cc3ccccc3)CC2)CC1	0.9	0.9	-4.3*	0.9	10	1	0.077
CCCNc1nc(Cl)nc(NC(C)(C)C)n1	1.2	1	-3.8*	1.1	-2	-7	0.053*
CC(C)CCOc1cccc(OCC(=O)O)c1	1.2	1.1	0.24	1.2	-15	4	x
Cc1cccc(N2CCN(C(c3ccccc3)c3nnnn3C(C)(C)C)CC2)c1C (centres undefined)	1	0.8	-3.3*	1	21	1	0.088
COc1cc(C2C3=C(CCCC3=O)Nc3[nH]n(-c4ccccc4)c(=O)c32)cc(OC)c1OC (centres undefined)	1.5	0.9	0.54	1.5	7	3	x
Cc1ccc(NC2=C(C(=O)c3ccccc3)N(C)S(=O)(=O)c3ccccc32)cc1	0.9	0.8	x	1	18	10	x
CCc1ccc2nc3n[nH]c(N)c3cc2c1	1	0.9	x	1	5	5	x
CC(=O)N1C(C(=O)O)CSC1c1ccc(C)cc1 (centres undefined)	1	1	x	0.8	0	0	0.072
CCOc1ccc(NC(=O)N[C@@H](CCSC)C(=O)OC)cc1	1	0.9	2.4*	1	7	-8	u
Cc1c(Br)c(=O)oc2c(Br)c(O)ccc12	1.3	0.9	-0.79	1.1	5	0	x
